Test results as given in PubChem BioAssay AID504383 (The Scripps Research Institute Molecular Screening Center, 2011).
The campaign covered roughly 2,500 compounds. About 1,200 (48%) were called active. So high a share suggests a set chosen from earlier hits. The list shows a part of the results. Values without a mark were called inactive.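 Rule for the calls: active = mean activation above the low control average plus 3 SD, as set in the primary screen (cut at about 12% in these data); inactive = the rest.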

Target: Troponin I, cardiac muscle (Homo sapiens) + Troponin T, cardiac muscle (Homo sapiens) + Troponin C, slow skeletal and cardiac muscles (Homo sapiens) (UniProt P19429+P45379+P63316)
Test: calcium sensitizers of cardiac thin filaments – biochemical, IANBD-TnC fluorescence, triplicate, confirmation (AID 504383);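 note: 0% = DMSO at 0.472 mM calcium and 100% = DMSO at 2.9 mM calcium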
Conditions: IANBD-labeled cardiac RTF, Ca2+ sensitivity fluorescence; at 7.2 µM; stronger effect = higher value; scaled from EC20 to saturating calcium; tested at EC20 calcium, 0.472 mM
In short: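 Material: labelled regulated thin filaments; Reagent: 0.472 mM calcium; Incubation: 15 min compound incubation with filaments at 25 °C; Detection: filament fluorescence intensity; Evaluation: fluorescence increase normalised to calcium controls; Benchmarks: low control EC20 calcium, high control EC100 calcium.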

Row | Structure (SMILES) | activation
1 | COc1cccc(OCCCn2cc(/C=C3/C(=N)N4C=C(C)SC4=NC3=O)c3ccccc32)c1 | 9.3%
2 | CN1Cc2c(N)cccc2C(c2ccccc2)C1 (configuration not stated) | -1.03%
3 | COc1cc(/C=C2\SC(=Nc3ccccc3)NC2=O)cc(Cl)c1O | 3.89%
4 | COc1ccc2nc3ccccc3[n+]([O-])c2c1 | 13.1% (active)
5 | Cc1ccc[n+](-c2nc([O-])sc2C=O)c1 | 64.2% (active)
6 | CCCN(CCC)C(=O)C1c2ccccc2Oc2ccccc21 | 16.6% (active)
7 | Brc1ccc(-c2cn3nc4c(nc3n2)CCCC4)cc1 | 22.8% (active)
8 | Cn1c(=O)c(NCCO)c2c3c(cccc31)C(=O)c1ccccc1-2 | 4.78%
9 | CN1CC=C2C(C#N)=C(N)C(C#N)(C#N)[C@H](c3ccoc3)[C@H]2C1 | 62.5% (active)
10 | COc1ccc(/C=C2\SC(=S)N(CCCC(=O)Nc3ccccc3C(=O)O)C2=O)cc1OC | 28.5% (active)
11 | COCCCn1c(=O)/c(=C\c2cccc(OC)c2OC)s/c1=C(/C#N)C(=O)Nc1ccc(C(=O)O)cc1 | 22.2% (active)
12 | c1ccc(-c2cnn3c(-c4ccccc4)c(-c4ccccc4)nc3n2)cc1 | 3.13%
13 | CN1c2ccccc2C(O)=C(C(=S)Nc2ccc(F)c(Cl)c2)S1(=O)=O | 54.4% (active)
14 | CC(C)CNC(=S)NC(=O)c1ccccc1Cl | 106% (active)
15 | CCC12CN3CCN(CC(C3)/C1=N\NC(=O)Nc1ccccc1)C2 | 4.76%
16 | COc1ccc(C(=O)/C=C/c2cn(CC(O)CN3CCN(C)CC3)c3ccccc23)cc1OC (configuration not stated) | 133% (active)
17 | c1ccc(CCC2=NCCn3cccc32)cc1 | 15.8% (active)
18 | O=C1/C(=C/c2ccc(Br)cc2)Oc2cc(O)ccc21 | 58.7% (active)
19 | COC(=O)C1=C(C(=O)OC)[C@@H]2Nc3ccccc3[C@@]23C[C@@H](C(=O)OC)N(C(=O)c2cccs2)C3=N1 | 36.8% (active)

Row | Structure (SMILES) | activation
20 | Cc1[nH]nc2c1C(c1cc(Br)cs1)C(C#N)=C(N)O2 (configuration not stated) | 1.18%
21 | Cn1cc(/C=C2\SC(=S)N(NC(=O)c3ccccc3Cl)C2=O)c2ccccc21 | 23.3% (active)
22 | Cc1ccc(CNC(=O)CC(C)S(=O)(=O)c2ccc3c(c2)NC(=O)CS3)o1 (configuration not stated) | 354% (active)
23 | CSc1ccc(C2C(C(=O)c3ccco3)=C(O)C(=O)N2c2nnc(SC)s2)cc1 (configuration not stated) | 29.2% (active)
24 | O=c1c(-c2ccc(O)cc2O)coc2cc(O)cc(O)c12 | 8.85%
25 | COc1ccc(/C=N/Nc2ncc(C(F)(F)F)cc2Cl)cc1OC | -2.64%
26 | O=C(Nc1ccc(Br)cc1)c1ccc(Br)c(S(=O)(=O)Nc2cccnc2)c1 | 22.2% (active)
27 | CN(C)/C=C/C(=O)c1ccc(Br)s1 | 10.5%
28 | CCOCCCn1c(=NC(=O)c2cccs2)c(C#N)cc2c(=O)n3cccc(C)c3nc21 | 19% (active)
29 | O=C(NCc1cccc(C(F)(F)F)c1)c1cccc2c1C(=O)c1ccc(N3CCC(Cc4ccccc4)CC3)cc1S2(=O)=O | 8.69%
30 | O=C(NCCCN1CCCC1=O)c1cccc(S(=O)(=O)Nc2ccc(Br)cc2)c1 | 10%
31 | CC(/C=C/c1ccc(N(C)C)cc1)=N/N=C1/NC(=O)CC(C(=O)Nc2ccc(Cl)cc2)S1 (configuration not stated) | 14.4% (active)
32 | COC(=O)C1C2CC3c4[nH]c5cc(OC)ccc5c4CCN3CC2CC(OC(=O)CC(C)=O)C1OC (configuration not stated) | 7.14%
33 | Nc1nc(SCC(=O)Nc2ccc(Cl)cc2)[nH]c(=O)c1-c1ccccc1 | 5.51%
34 | O=C(c1ccccn1)N(Cc1cccs1)C1(C(=O)NC2CCCCC2)CCCCC1 | 1.46%
35 | COc1ccc(/C(O)=C2\C(=O)C(=O)N(Cc3ccco3)C2c2cc(OC)ccc2OC)cc1 (configuration not stated) | 10.9%
36 | Cn1c(CCNC(=O)c2ccco2)nc2ccccc21 | 919% (active)
37 | O=C1/C(=C/c2cccs2)N=C(c2cccs2)N1Nc1ccccc1 | 18.7% (active)
38 | COc1ccc(OCCNC(=O)c2ccc(C)cc2)cc1 | 28.4% (active)

Row | Structure (SMILES) | activation
39 | O=C(N/C(=C/c1cn(-c2ccccc2)nc1-c1ccccc1)C(=O)N1CCOCC1)c1ccc(Cl)cc1Cl | 12.7% (active)
40 | CCOC(=O)/C(=C/C=C1\Sc2cc(OCC)c(OCC)cc2N1CC)C(C)=O | 40% (active)
41 | CN1CCC(N(CCc2ccccc2)C(=O)CCC(=O)O)CC1 | 146% (active)
42 | Nc1c(C(=O)c2ccc(Cl)cc2)sc2nsc(SCCN3CCOCC3)c12 | 12.7% (active)
43 | CCC(=O)Nc1ccc(NC(=S)NC(=O)c2oc3ccccc3c2C)cc1 | 1.23%
44 | O=C1c2ccccc2-c2c1cccc2C(=O)N1CCCCCC1 | 9.57%
45 | CN(CC(=O)Nc1ccccc1Cl)C(=O)c1cc(=O)[nH]c2ccccc12 | 49.3% (active)
46 | CC(C)NC(=O)/C(C#N)=C/c1ccc(N(C)C)o1 | 7.34%
47 | COc1ccccc1C(=O)n1nc(-c2ccccc2)nc1N | 4.84%
48 | O=C(O)c1ccccc1-c1ccc(/C=C2\SC(=O)N(c3ccccc3)C2=O)o1 | 9.01%
49 | COc1cc([C@@H]2[C@H]3CN(C)CC=C3C(C#N)=C(N)C2(C#N)C#N)cc2c1OCO2 | 4.84%
50 | O=c1oc2ccccc2cc1-c1ccc(O)cc1O | 94.9% (active)
51 | Cc1oc(-c2cc3c(cc2Cl)OCO3)nc1CN1CCCC(C(=O)N2CCOCC2)C1 (configuration not stated) | 447% (active)
52 | CC(/C=N/Nc1ccc2nncn2n1)=C\c1ccccc1 | 70.4% (active)
53 | Cc1ccccc1N=Cc1cc2c(cc1O)OC(N)=C(C#N)C2c1ccccc1 (configuration not stated) | 15.4% (active)
54 | COc1ccc(N=Nc2nc3ccc(Br)cc3n2C)cc1 | 10.6%
55 | Oc1[nH]c2ccccc2c1N=Nc1ccccc1F | 2.72%
56 | CCNC(=S)N/N=C/c1sc(N2CCCCC2)nc1-c1cccs1 | 1.11%
57 | CN(C)c1ccc(/C=C2\SC(=O)N(CCc3nnc(N)s3)C2=O)cc1 | 5.55%
